Data set [1] has as its system Influenza A virus. The data set can be described thus: Antiviral activity against oseltamivir-sensitive Influenza A virus (A/Hong Kong/8/68(H3N2)) infected in MDCK cells assessed as protection against virus-induced cytocidal effect at 20 uM after 48 hrs by CellTiter-Glo assay relative to control. In kind it is functional. The essentials:
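Same cytocidal protection assay in MDCK cells with H3N2 virus, tested at concentrations up to 20 μM. The read-out is the percent inhibition of viral cytocidal effect, with 50% used as the threshold.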
(Cellular ATP, detected with luciferase, serves as a proxy for viable cell number.)

Data set [2] is described as follows: Cytotoxicity against MDCK cells assessed as reduction of cell viability. In kind it is cell-based, Canis lupus familiaris. The note with it: dog. The gist of the method: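 Uninfected MDCK cells. CC50 is the concentration (μM) that reduced cell viability by 50%.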
Data set [3] deals with Influenza A virus. The data set can be described thus: Antiviral activity against oseltamivir-sensitive Influenza A virus (A/Hong Kong/8/68(H3N2)) assessed as inhibition of viral infectivity in MDCK cells at 10 uM after 6 hrs by FITC conjugated anti-NP antibodies/DAPI staining-based confocal microscopic analysis. In kind it is functional, organism-based. The essentials:
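MDCK cells were infected at MOI = 1 in the presence of 10 μM compound for 6 h. Infected cells were stained with FITC-conjugated anti-NP antibody, with DAPI as nuclear stain, and imaged by confocal microscopy. Infected cells without compound served as control.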

Data set [4] can be described thus: Metabolic stability in human plasma assessed as compound remaining at 1 uM after 10 mins by reverse phase HPLC analysis. In kind it is ADME, cell-free. The note with it: read-out: Stability. The gist of the method:
(§1)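 Compound incubated in 80% human plasma at 37 °C for varying times. Initial and remaining parent compound were quantified by reverse-phase HPLC. Benfluorex served as control. Data are averages of duplicate experiments.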

A short description of data set [5]: Metabolic stability in human plasma assessed as compound remaining at 1 uM after 2 hrs by reverse phase HPLC analysis. The note with it: read-out: Stability. In kind it is ADME, cell-free. The gist of the method:
as §1

24 compounds from ChEMBL document CHEMBL3576824, “Phenolic diterpenoid derivatives as anti-influenza a virus agents” (ACS Med Chem Lett, 2015) can be followed below.

Active and inactive are the calls of the source.

The CC50 is the concentration giving 50% cytotoxicity.

Consider `COC(=O)[C@@]1(C)CCC[C@]2(C)c3cc(OC)ccc3CC[C@@H]12`, for which the Activity in the data set with Influenza A virus [1] is reported as under 50%. Besides, the CC50 in data set [2] is over 40 µM.

On to `COC(=O)[C@@]1(C)CCC[C@]2(C)c3cc(OC(=O)CCCCCBr)ccc3CC[C@@H]12`, for which, in the data set with Influenza A virus [1], the Activity is on record as under 50%. Moreover, in data set [2], the CC50 is over 40 µM.

For the compound `C[C@]1(C(=O)OCc2ccccc2)CCC[C@]2(C)c3cc(O)ccc3CC[C@@H]12`, in the data set on Influenza A virus [1], the Activity was under 50%. Besides, the 50% cytotoxic concentration (CC50) in data set [2] was over 40 µM.

Consider `C=CC(=O)Oc1ccc2c(c1)[C@@]1(C)CCC[C@](C)(C(=O)OCc3ccccc3)[C@@H]1CC2`, for which the Activity in the data set on Influenza A virus [1] is under 50%. For the same compound, the CC50 in data set [2] is over 40 µM.

Consider `COC(=O)[C@@]1(C)CCC[C@]2(C)c3cc(OC(=O)C(C)F)ccc3CC[C@@H]12` (stereo partly specified), for which, in the data set with Influenza A virus [1], the Activity is recorded as under 50%. Moreover, in data set [2], the CC50 was over 40 µM.

Turning to `COC(=O)[C@@]1(C)CCC[C@]2(C)c3cc(OC(=O)CCCC(=O)O)ccc3CC[C@@H]12`, the Activity in the data set with Influenza A virus [1] is under 50%. Further, the CC50 in data set [2] is over 40 µM.

As to `COC(=O)[C@@]1(C)CCC[C@]2(C)c3cc(OC(=O)CCC(=O)O)ccc3CC[C@@H]12`, the Activity in the data set with Influenza A virus [1] was under 50%. Moreover, in data set [2], the CC50 was over 40 µM.

As for `COC(=O)[C@@]1(C)CCC[C@]2(C)c3cc(OC(=O)CCCCBr)ccc3CC[C@@H]12`, in the data set on Influenza A virus [1], the Activity was under 50%. Further, in data set [2], the CC50 was over 40 µM.

Regarding `COC(=O)[C@@]1(C)CCC[C@]2(C)c3cc(OCCC(=O)O)ccc3CC[C@@H]12`, the Activity in the data set on Influenza A virus [1] is listed as under 50%. In addition, in data set [2], the CC50 was over 40 µM.

Turning to `COC(=O)[C@@]1(C)CCC[C@]2(C)c3cc(OC(=O)CCBr)ccc3CC[C@@H]12`, in the data set on Influenza A virus [1], the Activity was under 50%. The CC50 in data set [2] was over 40 µM. Moreover, in the data set on Influenza A virus [3], the inhibition result was “Active”.

Take `COC(=O)[C@@]1(C)CCC[C@]2(C)c3cc(OC(C)=O)ccc3CC[C@@H]12`: the remaining at 10 min, 1 µM in data set [4] is 30%. Moreover, in the data set with Influenza A virus [1], the Activity is reported as under 50%. Further, the cytotoxic concentration (CC50) in data set [2] was over 40 µM.

On to `C[C@]1(C(=O)OCc2ccccc2)CCC[C@]2(C)c3cc(OCCC(=O)O)ccc3CC[C@@H]12`, for which the Activity in the data set on Influenza A virus [1] was under 50%. The CC50 in data set [2] is over 40 µM.

Consider `COC(=O)[C@@]1(C)CCC[C@]2(C)c3cc(O)ccc3CC[C@@H]12`, for which, in the data set on Influenza A virus [1], the Activity is reported as under 50%. Also, the remaining at 2 h, 1 µM in data set [5] came to 86%. For the same compound, the CC50 in data set [2] was over 40 µM.

For `COC(=O)[C@@]1(C)CCC[C@]2(C)c3cc(OC(=O)CCCBr)ccc3CC[C@@H]12`, the Activity in the data set with Influenza A virus [1] is reported as under 50%. In data set [2], the CC50 was over 40 µM.

Turning to `C[C@]1(C(=O)OCc2ccccc2)CCC[C@]2(C)c3cc(OC(=O)CCC(=O)O)ccc3CC[C@@H]12`, the Activity in the data set on Influenza A virus [1] was under 50%. Also, the CC50 in data set [2] was over 40 µM.

Consider `C[C@]1(C(=O)O)CCC[C@]2(C)c3cc(OC(=O)CCC(=O)O)ccc3CC[C@@H]12`, for which the Activity with Influenza A virus [1] was under 50%. Also, the CC50 in data set [2] is over 40 µM.

Turning to `CC(C)c1c(O)ccc2c1CC[C@H]1C(C)(C)CCC[C@]21C` [TOTAROL], the Activity with Influenza A virus [1] was under 50%. Also, the CC50 in data set [2] is 21 µM.

On to `C=CC(=O)Oc1ccc2c(c1)[C@@]1(C)CCC[C@](C)(C(=O)OC)[C@@H]1CC2`, for which the Activity in the data set with Influenza A virus [1] is reported as under 50%. The CC50 in data set [2] was over 40 µM.

For the compound `C=CC(=O)Oc1ccc2c(c1)[C@@]1(C)CCC[C@](C)(C(=O)NC)[C@@H]1CC2`, in the data set with Influenza A virus [1], the Activity is under 50%. Moreover, in data set [2], the CC50 was over 40 µM.

For `COC(=O)[C@@]1(C)CCC[C@]2(C)c3cc(OC)ccc3C(=O)C[C@@H]12`, the Activity with Influenza A virus [1] was under 50%. Further, the CC50 in data set [2] is over 40 µM.

`COC(=O)[C@@]1(C)CCC[C@]2(C)c3cc(OC(=O)C(C)C)ccc3CC[C@@H]12`: the Activity in the data set on Influenza A virus [1] is recorded as under 50%. The CC50 in data set [2] is over 40 µM.

Take `COC(=O)[C@@]1(C)CCC[C@]2(C)c3cc(OC(=O)C4CC4)ccc3CC[C@@H]12`: the Activity with Influenza A virus [1] is recorded as under 50%. Besides, in data set [2], the CC50 is over 40 µM.

Consider `C[C@]1(C(=O)O)CCC[C@]2(C)c3cc(O)ccc3CC[C@@H]12` [PODOCARIC ACID], for which, in the data set on Influenza A virus [1], the Activity is under 50%. Besides, the CC50 in data set [2] is 91.2 µM.

With `CNC(=O)[C@@]1(C)CCC[C@]2(C)c3cc(O)ccc3CC[C@@H]12`, the Activity in the data set on Influenza A virus [1] is under 50%. Also, in data set [2], the CC50 was over 40 µM.
